Drawing on ChEMBL document CHEMBL1157892, “Cucurbitacin E as a new inhibitor of cofilin phosphorylation in human leukemia U937 cells” (Bioorg Med Chem Lett, 2010), this text covers Activity and IC50 for three molecules.

Active and inactive are the calls of the source. No cut-off for these calls is given here.

The target of experiment [1] is Signal transducer and activator of transcription 3 (Homo sapiens) (UniProt P40763). The experiment in a line: Inhibition of STAT3 phosphorylation in human U937 cells at 10 uM after 24 hrs by Western blotting. Format: cell-based. Particulars: U-937. The essentials: (§1)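 U937 cells at 5.0 × 10⁴ cells/mL treated 24 h and lysed with phosphatase and protease inhibitors. 60 µg protein per lane run on 10% SDS–PAGE. Western blots probed with rabbit anti-phospho-STAT3 and anti-STAT3 (1:1000), then HRP anti-rabbit (1:5000), with ECL detection.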
Sequence of Signal transducer and activator of transcription 3 (Homo sapiens) (P40763 whole entry): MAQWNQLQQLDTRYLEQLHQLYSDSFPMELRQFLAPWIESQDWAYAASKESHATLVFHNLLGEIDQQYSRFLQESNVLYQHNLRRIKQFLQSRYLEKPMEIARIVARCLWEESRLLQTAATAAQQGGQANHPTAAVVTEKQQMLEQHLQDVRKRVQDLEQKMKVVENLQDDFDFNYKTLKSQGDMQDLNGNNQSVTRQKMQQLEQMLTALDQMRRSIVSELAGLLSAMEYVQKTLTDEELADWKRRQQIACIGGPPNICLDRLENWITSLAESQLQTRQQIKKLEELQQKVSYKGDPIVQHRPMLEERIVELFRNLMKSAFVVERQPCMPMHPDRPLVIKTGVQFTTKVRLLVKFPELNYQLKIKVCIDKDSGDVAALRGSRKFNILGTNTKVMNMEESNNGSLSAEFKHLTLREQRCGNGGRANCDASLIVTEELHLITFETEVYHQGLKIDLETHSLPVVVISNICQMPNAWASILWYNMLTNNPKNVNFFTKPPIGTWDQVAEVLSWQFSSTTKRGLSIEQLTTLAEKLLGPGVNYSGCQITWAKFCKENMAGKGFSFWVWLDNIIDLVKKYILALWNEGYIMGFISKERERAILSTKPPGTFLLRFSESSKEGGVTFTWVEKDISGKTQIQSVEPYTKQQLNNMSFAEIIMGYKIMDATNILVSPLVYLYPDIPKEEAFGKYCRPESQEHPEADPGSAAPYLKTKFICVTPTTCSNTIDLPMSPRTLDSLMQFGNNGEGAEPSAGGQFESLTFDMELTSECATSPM
On the technique in general: Immunoblotting shows a protein as a band on a membrane.

Experiment [2] has the same target. The experiment in a line: Inhibition of STAT3 phosphorylation in human U937 cells at 100 uM after 24 hrs by Western blotting. The following applies: U-937. Format: cell-based. The essentials: as §1
For experiment [3], the system named is HL-60. The experiment in a line: Cytotoxicity against human HL60 cells after 72 hrs by WST-8 assay. Format: functional, cell-based. The following applies: HL-60, 72 h. In short, it runs like this: (§2)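 Cells seeded at 5.0 × 10³ cells/100 µL/well in RPMI-1640 and exposed to compounds for 68 h. WST-8 was then added for a further 4 h. Formazan absorbance read at 450 nm (reference 655 nm). Percent inhibition calculated and IC50 read graphically from the curve.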
(Formazan colour is commonly taken as a measure of viable cells.)

Experiment [4] has as its system HT-1080. Description: Cytotoxicity against human HT1080 cells after 72 hrs by WST-8 assay. It counts as functional, cell-based. The following applies: HT-1080, 72 h. The essentials: as §2
Experiment [5] deals with U-937. The experiment in a line: Cell cycle arrest in human U937 cells assessed as reduction of cell population at G0/G1 phase at 100 nM after 24 hrs using propidium iodide staining by flow cytometry relative to control. It counts as functional. Details: scale not given: the % may be the effect or the level left. In short, it runs like this: (§3)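 U937 cells at 5.0 × 10⁴ cells/mL treated 24 h, pelleted, fixed in ice-cold ethanol overnight at −20 °C, treated with DNase-free RNase (0.25 mg/mL) at 37 °C for 30 min, then stained with propidium iodide. DNA content read by flow cytometry, 20,000 cells per sample. G0/G1, S and G2/M fractions compared with untreated control.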
(In general: A flow cytometer gives signals particle by particle.)

Experiment [6] relates to U-937. The experiment in a line: Cell cycle arrest in human U937 cells assessed as reduction of cell population at S phase at 100 nM after 24 hrs using propidium iodide staining by flow cytometry relative to control. Format: functional. Further details: scale not given: the % may be the effect or the level left. The essentials:
as §3

Experiment [7] relates to U-937. Description: Cell cycle arrest in human U937 cells assessed as increase of cell population at G2/M phase at 100 nM after 24 hrs using propidium iodide staining by flow cytometry relative to control. Format: functional. In short, it runs like this: as §3
The target in experiment [8] is Cofilin-1 (Homo sapiens) (UniProt P23528). Description: Inhibition of cofilin phosphorylation in human U937 cells after 24 hrs by Western blotting. It counts as cell-based. The following applies: U-937. The essentials: (§4)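 U937 cells at 5.0 × 10⁴ cells/mL treated 24 h, then lysed with phosphatase and protease inhibitors. Equal protein loaded on SDS–PAGE. Blots probed 1 h with rabbit antibodies (1:1000) to phospho-cofilin, phospho-LIMK1/2, cofilin and β-actin in T-TBS. Detection with HRP anti-rabbit (1:5000) and ECL.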
Sequence of Cofilin-1 (Homo sapiens) (P23528 whole entry): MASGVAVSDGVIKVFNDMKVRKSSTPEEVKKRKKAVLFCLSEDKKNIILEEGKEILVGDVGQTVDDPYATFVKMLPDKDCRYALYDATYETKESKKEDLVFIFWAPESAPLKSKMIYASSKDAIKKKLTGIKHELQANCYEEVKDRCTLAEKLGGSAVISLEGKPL

The target in experiment [9] is T1, LIM domain kinase 1/2 (Homo sapiens) (UniProt P53671+P53667). The experiment in a line: Inhibition of LIMK1/2 phosphorylation in human U937 cells at 0.1 to 100 nM after 24 hrs by Western blotting. Format: cell-based. The following applies: U-937. In short, it runs like this:
as §4

For experiment [10], the system named is HT-1080. Description: Decrease of F to G actin ratio in human HT1080 cells at 100 nM after 24 hrs. It counts as functional, cell-based. In short, it runs like this:
(§5)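 HT1080 cells seeded at 1.0 × 10⁴ cells/100 µL/well and treated 24 h at 37 °C. Cells fixed in 4% formaldehyde, permeabilized with cold methanol and blocked. F-actin stained with Alexa 350 phalloidin and G-actin with Alexa 488 DNase I, each 15 min at rt in the dark. Fluorescence read at ex 355/em 405 and ex 480/em 520 nm. Results are mean of n = 4; Dunnett's test against control.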

Experiment [11] has as its system U-937. Description: Cytotoxicity against human U937 cells after 72 hrs by WST-8 assay. Particulars: U-937, 72 h. Format: functional, cell-based. The essentials:
as §2

Experiment [12] relates to HT-1080. The experiment in a line: Decrease of F to G actin ratio in human HT1080 cells at 1000 nM after 24 hrs. It counts as functional, cell-based. In short, it runs like this: as §5
Experiment [13] concerns the target T1, LIM domain kinase 1/2 (Homo sapiens). The experiment in a line: Inhibition of LIMK1/2 phosphorylation in human U937 cells at 0.1 to 1000 nM after 24 hrs by Western blotting. The following applies: U-937. Format: cell-based. In short, it runs like this:
as §4

T1 sequence (P53667 whole entry, looked up, the tested form may be a part): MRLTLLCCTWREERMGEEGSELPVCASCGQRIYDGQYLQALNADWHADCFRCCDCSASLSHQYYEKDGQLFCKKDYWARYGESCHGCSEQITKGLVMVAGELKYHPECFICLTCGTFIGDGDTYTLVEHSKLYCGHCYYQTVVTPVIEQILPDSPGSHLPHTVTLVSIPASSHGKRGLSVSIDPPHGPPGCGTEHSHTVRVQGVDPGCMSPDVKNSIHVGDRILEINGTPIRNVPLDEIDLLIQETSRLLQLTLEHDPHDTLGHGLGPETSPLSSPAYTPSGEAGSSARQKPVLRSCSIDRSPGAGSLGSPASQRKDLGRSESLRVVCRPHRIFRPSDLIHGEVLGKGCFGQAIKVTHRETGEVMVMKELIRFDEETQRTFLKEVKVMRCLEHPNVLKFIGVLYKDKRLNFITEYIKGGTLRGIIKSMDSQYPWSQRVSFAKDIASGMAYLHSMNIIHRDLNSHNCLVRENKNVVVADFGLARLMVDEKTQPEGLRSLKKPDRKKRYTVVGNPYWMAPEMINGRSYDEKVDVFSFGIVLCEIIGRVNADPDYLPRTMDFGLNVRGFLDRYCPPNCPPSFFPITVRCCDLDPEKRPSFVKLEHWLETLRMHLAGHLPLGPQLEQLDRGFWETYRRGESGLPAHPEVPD
T1 sequence (P53671 whole entry, looked up, the tested form may be a part): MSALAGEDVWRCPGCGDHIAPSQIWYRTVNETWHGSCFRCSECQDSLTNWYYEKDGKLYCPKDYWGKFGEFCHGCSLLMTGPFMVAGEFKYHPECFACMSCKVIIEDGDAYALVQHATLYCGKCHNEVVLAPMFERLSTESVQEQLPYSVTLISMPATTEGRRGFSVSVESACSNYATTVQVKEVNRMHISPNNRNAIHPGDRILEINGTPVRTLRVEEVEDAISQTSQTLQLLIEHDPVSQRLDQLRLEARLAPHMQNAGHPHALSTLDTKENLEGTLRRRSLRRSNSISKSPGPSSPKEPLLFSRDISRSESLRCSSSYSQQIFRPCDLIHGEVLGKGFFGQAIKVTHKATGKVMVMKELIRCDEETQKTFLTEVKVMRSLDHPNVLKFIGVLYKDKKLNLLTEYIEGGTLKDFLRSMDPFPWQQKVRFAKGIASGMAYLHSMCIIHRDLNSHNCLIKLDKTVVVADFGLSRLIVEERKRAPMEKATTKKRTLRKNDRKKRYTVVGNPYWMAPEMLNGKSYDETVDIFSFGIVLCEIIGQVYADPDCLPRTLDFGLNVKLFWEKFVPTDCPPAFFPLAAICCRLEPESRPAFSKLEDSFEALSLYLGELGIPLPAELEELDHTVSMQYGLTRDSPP

`CC(=O)OC(C)(C)/C=C/C(=O)[C@](C)(O)[C@H]1[C@H](O)C[C@@]2(C)[C@@H]3CC=C4[C@H](C[C@H](O)C(=O)C4(C)C)[C@]3(C)C(=O)C[C@]12C`: in experiment [1], the outcome was inactive. The result in experiment [2] was Active.
A word on the IC50: it is the concentration that gives 50% inhibition. For the molecule `CC(=O)OC(C)(C)/C=C/C(=O)[C@](C)(O)[C@H]1[C@H](O)C[C@@]2(C)[C@@H]3CC=C4[C@@H](C=C(O)C(=O)C4(C)C)[C@]3(C)C(=O)C[C@]12C` [CUCURBITACIN E], the IC50 in experiment [3] came out at 18 nM; in [4] it was 40 nM; in [11], 16 nM. The Activity in [5] was 37.7%; in experiment [6], 28.1%; in experiment [7], 34.2%; in [8] it was “Dose-dependent effect”. The result in [1] and in experiment [9] was inactive. In [10], the result was Active.
On to `CC(C)(O)/C=C/C(=O)[C@](C)(O)[C@H]1[C@H](O)C[C@@]2(C)[C@@H]3CC=C4[C@@H](C=C(O)C(=O)C4(C)C)[C@]3(C)C(=O)C[C@]12C` [CUCURBITACIN I], for which the Activity entry in [8] is “Dose-dependent effect”. The outcome in [9] and in experiment [13] was inactive. The outcome in experiment [12] was Active.
